The text below walks through data of ChEMBL document CHEMBL4321849, “Biphenyl Acid Derivatives as APJ Receptor Agonists” (J Med Chem, 2019).

In series [1] the target is T1, Apelin receptor (Homo sapiens, UniProt P35414).
T1 sequence (P35414 whole entry): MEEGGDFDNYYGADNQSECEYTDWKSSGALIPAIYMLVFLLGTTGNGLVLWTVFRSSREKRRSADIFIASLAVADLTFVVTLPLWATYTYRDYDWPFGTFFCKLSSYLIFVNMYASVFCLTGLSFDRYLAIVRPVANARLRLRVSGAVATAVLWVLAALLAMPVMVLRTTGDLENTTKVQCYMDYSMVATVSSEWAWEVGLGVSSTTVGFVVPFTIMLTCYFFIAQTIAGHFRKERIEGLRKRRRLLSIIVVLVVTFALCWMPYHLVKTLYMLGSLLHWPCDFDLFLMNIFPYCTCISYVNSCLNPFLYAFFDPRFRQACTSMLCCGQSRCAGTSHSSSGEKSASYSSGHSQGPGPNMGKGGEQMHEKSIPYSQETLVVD
The series is described as follows: Agonist activity at human APJ-R expressed in HEK293 cells assessed as inhibition of forskolin- stimulated cAMP accumulation incubated for 30 mins by HTRF assay. The format is functional, cell-based. (Changes in cAMP serve as a functional read-out for many G protein-coupled receptors.)

For series [2], the target named is T2, Apelin receptor (Rattus norvegicus, UniProt Q9JHG3).
T2 sequence (Q9JHG3 whole entry): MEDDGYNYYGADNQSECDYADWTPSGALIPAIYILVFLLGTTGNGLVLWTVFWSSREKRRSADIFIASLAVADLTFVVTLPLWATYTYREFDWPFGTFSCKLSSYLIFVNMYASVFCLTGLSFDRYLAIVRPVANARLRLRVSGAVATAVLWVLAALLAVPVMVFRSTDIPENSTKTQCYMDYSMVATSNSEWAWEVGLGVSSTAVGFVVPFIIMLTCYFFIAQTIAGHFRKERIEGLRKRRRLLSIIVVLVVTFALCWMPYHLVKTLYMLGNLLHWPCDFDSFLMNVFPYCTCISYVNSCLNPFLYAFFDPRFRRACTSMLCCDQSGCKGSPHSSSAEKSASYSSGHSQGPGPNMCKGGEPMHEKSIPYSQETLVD
Put plainly: Agonist activity at rat APJ-R expressed in HEK293 cells assessed as inhibition of forskolin- stimulated cAMP accumulation incubated for 30 mins by HTRF assay. The format is functional, cell-based.

Series [3] in a line: Toxicity in isoflurane-anesthetized Sprague-Dawley rat assessed as effect on heart rate at 6 ug/min/kg, iv infused into jugular vein for 15 mins with continuous monitoring of hemodynamics followed by monitoring for additional 15 mins after terminating infusion by pressure-volume loop analysis relative to control. The format is organism-based. The note with it: in vivo, 0.25 h. The procedure, abridged:
(§1)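 Male SD rats under isoflurane, instrumented with a Millar PV-loop catheter in the LV and a pressure catheter in the abdominal aorta. After a stable baseline, test agent or N,N-dimethylacetamide vehicle (100 μL/kg/min) infused into the jugular vein for 15 min. Hemodynamics were monitored continuously during infusion and for 15 min after it stopped. n = 7–8 per dose, vehicle n = 10.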

In series [4] the test system is Rattus norvegicus. Put plainly: Acute hemodynamic effect in isoflurane-anesthetized Sprague-Dawley rat assessed as increase in cardiac output at 6 ug/min/kg, iv infused into jugular vein for 15 mins with continuous monitoring of hemodynamics followed by monitoring for additional 15 mins after terminating infusion by pressure-volume loop analysis relative to control. It is filed as functional, organism-based. The procedure, abridged: as §1

Series [5] is described as follows: Toxicity in isoflurane-anesthetized Sprague-Dawley rat assessed as effect on blood pressure by measuring transient blood pressure drop at 6 ug/min/kg, iv infused into jugular vein for 15 mins with continuous monitoring of hemodynamics followed by monitoring for additional 15 mins after terminating infusion by pressure-volume loop analysis relative to control. The conditions noted are these: in vivo, 0.25 h. The format is organism-based. The method, boiled down: as §1

Series [6] in a line: Solubility in pH 7.4 buffer using amorphous form. The format is physicochemical.
Series [7] in a line: Plasma concentration in Sprague-Dawley rat at 10 ug/min/kg, iv infused into jugular vein for 15 mins. The format is ADME, organism-based. The method, boiled down:
(§2)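 Rats separate from the hemodynamic groups received the same 15 min jugular infusions (n = 3/dose). Plasma concentration (μM) was measured at the end of the 15 min infusion. Washout samples were also taken after stopping the 10 and 1000 μg/kg/min infusions.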

Series [8] can be described thus: Toxicity in isoflurane-anesthetized Sprague-Dawley rat assessed as effect on heart rate at 10 to 1000 ug/min/kg, iv infused into jugular vein for 15 mins with continuous monitoring of hemodynamics followed by monitoring for additional 15 mins after terminating infusion by pressure-volume loop analysis relative to control. The format is organism-based. The note with it: in vivo, 0.25 h. The method, boiled down: as §1

In series [9] the test system is Rattus norvegicus. The series is described as follows: Acute hemodynamic effect in isoflurane-anesthetized Sprague-Dawley rat assessed as increase in cardiac output at 100 ug/min/kg, iv infused into jugular vein for 15 mins with continuous monitoring of hemodynamics followed by monitoring for additional 15 mins after terminating infusion by pressure-volume loop analysis relative to control. It is filed as functional. The method, boiled down:
as §1

Series [10] in a line: Plasma concentration in Sprague-Dawley rat at 100 ug/min/kg, iv infused into jugular vein for 15 mins. The format is ADME, organism-based. The method, boiled down: as §2
Series [11] can be described thus: Toxicity in isoflurane-anesthetized Sprague-Dawley rat assessed as effect on blood pressure by measuring transient blood pressure drop at 100 ug/min/kg, iv infused into jugular vein for 15 mins with continuous monitoring of hemodynamics followed by monitoring for additional 15 mins after terminating infusion by pressure-volume loop analysis relative to control. It is filed as organism-based. The conditions noted are these: in vivo, 0.25 h. The method, boiled down: as §1

The nature of series [12]: Plasma concentration in Sprague-Dawley rat at 1000 ug/min/kg, iv infused into jugular vein for 15 mins. The format is ADME, organism-based. The procedure, abridged: as §2
A short description of series [13]: Toxicity in isoflurane-anesthetized Sprague-Dawley rat assessed as effect on heart rate at 100 ug/min/kg, iv infused into jugular vein for 15 mins with continuous monitoring of hemodynamics followed by monitoring for additional 15 mins after terminating infusion by pressure-volume loop analysis relative to control. It is filed as organism-based. The note with it: in vivo, 0.25 h. The method, boiled down: as §1

Series [14] deals with T3, Apelin receptor (Homo sapiens) (UniProt P35414).
T3 sequence (whole entry): T1 sequence (P35414 whole entry)
The series is described as follows: Displacement of [125I]-apelin-13 from human APJ-R expressed in HEK293 cell membranes incubated for 1 hr by radioligand binding assay. The procedure, abridged:
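Membranes from HEK293 cells expressing human APJ-R (1 μg) were incubated with increasing test concentrations and 0.1 nM [125I]-(Pyr1)apelin-13. Buffer was 25 mM HEPES, 10 mM MgCl2, 2 mM EGTA and 0.1% BSA, pH 7.2. Incubation ran 1 h at room temperature. Bound ligand was separated on 0.3% polyethyleneimine-soaked GF/B filters.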

Series [15] relates to Rattus norvegicus. Put plainly: Acute hemodynamic effect in isoflurane-anesthetized Sprague-Dawley rat assessed as increase in cardiac output at 10 to 1000 ug/min/kg, iv infused into jugular vein for 15 mins with continuous monitoring of hemodynamics followed by monitoring for additional 15 mins after terminating infusion by pressure-volume loop analysis relative to control. The format is functional, organism-based. The method, boiled down:
as §1

Values after ≈ are worked out from the molar mass of the structure shown. Active and inactive are the calls of the source. The calls are words filed in the database; no cut-off is given here.

The EC50 is the midpoint of the concentration-response curve. For `CCC[C@@H](NC(=O)c1ccc(-c2cc(Cl)ccc2C(=O)Nc2ccc(OC)c(F)c2)c(C(=O)O)c1)c1ccccc1`, the EC50 in series [1] came out at 0.33 nM.

`CCC[C@@H](NC(=O)c1ccc(-c2cc(Cl)ccc2-c2ncc(-c3ccccc3)[nH]2)c(C(=O)O)c1)c1ccccc1`: the EC50 in series [1] was found to be 7.4 nM.

Turning to `CCC[C@@H](NC(=O)c1ccc(-c2cc(C)ccc2-c2nc3ccccc3[nH]2)c(C(=O)O)c1)c1ccccc1`, the concentration for a half-maximal effect (EC50) in series [1] came to 1.5 nM.

Turning to `CCC[C@@H](NC(=O)c1ccc(-c2c(F)cccc2-c2nc3ccccc3[nH]2)c(C(=O)O)c1)c1ccccc1`, the EC50 in [1] was 0.51 nM.

As for `CCC[C@@H](NC(=O)c1ccc(-c2c(C)cccc2-c2nc3ccccc3[nH]2)c(C(=O)O)c1)c1ccccc1`, in series [1], the EC50 was 0.18 nM.

For the compound `CCC[C@@H](NC(=O)c1ccc(-c2c(Cl)cccc2-c2nc3ccccc3[nH]2)c(C(=O)O)c1)c1ccccc1` (stereo in doubt; 15b), the results for the EC50 in series [2] and in series [1] were 43 nM and 22 nM, respectively.

As to `CCC[C@@H](NC(=O)c1ccc(-c2cc(Cl)ccc2-c2nc3cccc(C)c3[nH]2)c(C(=O)O)c1)c1ccccc1`, in series [1], the EC50 was found to be 51 nM.

Take `CCC[C@@H](NC(=O)c1ccc(-c2cc(Cl)ccc2-c2nc3cc(C)ccc3[nH]2)c(C(=O)O)c1)c1ccccc1`: the EC50 in [1] was found to be 0.6 nM.

Take `COC[C@@H](NC(=O)c1ccc(-c2cc(Cl)ccc2C(=O)Nc2ccc(OC)c(F)c2)c(C(=O)O)c1)c1ccccc1`: in series [1], the EC50 worked out at 0.19 nM.

As to `CCC[C@@H](NC(=O)c1ccc(-c2cccc(Cl)c2-c2nc3ccccc3[nH]2)c(C(=O)O)c1)c1ccccc1`, the EC50 in [1] amounted to 2100 nM.

On to `CCC[C@@H](NC(=O)c1ccc(-c2ccccc2-c2nc3ccccc3[nH]2)c(C(=O)O)c1)c1ccccc1`, for which, in [1], the EC50 was 5.7 nM.

As for `CCC[C@@H](NC(=O)c1ccc(-c2ccc(Cl)cc2-c2nc3ccccc3[nH]2)c(C(=O)O)c1)c1ccccc1`, the EC50 in series [1] worked out at 9 nM.

For `COc1ccc(NC(=O)c2ccc(Cl)cc2-c2ccc(C(=O)Nc3ccc4c(c3)CCC4)cc2C(=O)O)cc1F`, the EC50 in series [1] was found to be 29 nM.

Regarding `CSCC[C@H](NC(=O)[C@@H]1CCCN1C(=O)CNC(=O)[C@H](CCCCN)NC(=O)[C@H](Cc1cnc[nH]1)NC(=O)[C@H](CO)NC(=O)[C@H](CC(C)C)NC(=O)[C@H](CCCNC(=N)N)NC(=O)[C@@H]1CCCN1C(=O)[C@H](CCCNC(=N)N)NC(=O)[C@@H]1CCC(=O)N1)C(=O)N1CCC[C@H]1C(=O)N[C@@H](Cc1ccccc1)C(=O)O`, the Activity result in [3] and in series [5] was “Non-Toxic” in each case. Besides, in [4], the result was Active.

As usually defined, the solubility is how much of the substance goes into solution per volume. Higher therefore signals much dissolved substance. Take `CCC[C@@H](NC(=O)c1ccc(-c2c(Cl)cccc2-c2nc3cc(OC)ccc3[nH]2)c(C(=O)O)c1)c1ccccc1`: the EC50 was found to be 0.12 nM in [2] and 0.062 nM in series [1]. The amount in solution in series [6] (solubility) came to 180 µg/mL (≈ 325 µM).

As for `COc1ccc(NC(=O)c2ccc(Cl)cc2-c2ccc(C(=O)N[C@H](CO)c3ccccc3)cc2C(=O)O)cc1F`, the EC50 in series [1] turned out to be 59 nM.

Consider `CCC[C@@H](NC(=O)c1ccc(-c2c(Cl)cccc2-c2nc3ccccc3[nH]2)c(C(=O)O)c1)c1ccccc1` (stereo in doubt; 15a) [listing 1 of 2 here], for which the concentration at 0.25 h worked out at 0.44 µM in series [7], 4.4 µM in series [10] and 82 µM in [12]. Further, the EC50 in series [2] came to 0.12 nM; in series [1], 0.093 nM. The Activity entry in series [8] is reported as “Non-Toxic”; in series [9] it was 10%; in [11], less than 5%; in series [13], “Non-Toxic”. In [6], this compound came in with a solubility of 660 µg/mL (≈ 1260 µM).

Regarding `COC[C@H](NC(=O)c1ccc(-c2cc(Cl)ccc2C(=O)Nc2ccc(OC)c(F)c2)c(C(=O)O)c1)c1ccccc1`, the EC50 in [1] was 2.7 nM.

With `CCC[C@@H](NC(=O)c1ccc(-c2cc(Cl)ccc2-c2nc3cc(Cl)ccc3[nH]2)c(C(=O)O)c1)c1ccccc1`, the EC50 in [1] came out at 0.31 nM.

For the compound `CCC[C@@H](NC(=O)c1ccc(-c2cc(Cl)ccc2-c2nc3ccccc3o2)c(C(=O)O)c1)c1ccccc1`, the EC50 in series [1] amounted to 4900 nM.

On to `CCC[C@@H](NC(=O)c1ccc(-c2cc(Cl)ccc2-c2nc3ccccc3[nH]2)c(C(=O)O)c1)c1ccccc1`, for which, in series [1], the EC50 was 1.4 nM.

`CCC[C@@H](NC(=O)c1ccc(-c2cc(Cl)ccc2-c2nc3cc(OC)ccc3[nH]2)c(C(=O)O)c1)c1ccccc1`: the EC50 in [1] came to 0.083 nM.

Take `CCC[C@@H](NC(=O)c1ccc(-c2c(Cl)cccc2-c2nc3ccccc3[nH]2)c(C(=O)O)c1)c1ccccc1` (stereo in doubt; 12f): the EC50 in [1] is 0.2 nM.

In the case of `CCC[C@@H](NC(=O)c1ccc(-c2cc(Cl)ccc2-c2nc3ccncc3[nH]2)c(C(=O)O)c1)c1ccccc1`, the concentration giving a half-maximal response (EC50) in [1] came to 19 nM.

For `CCC[C@@H](NC(=O)c1ccc(-c2cc(OC)ccc2-c2nc3ccccc3[nH]2)c(C(=O)O)c1)c1ccccc1`, the EC50 in series [1] was 5.7 nM.

For `CCC[C@@H](NC(=O)c1ccc(-c2c(Cl)cccc2-c2nc3ccccc3[nH]2)c(C(=O)O)c1)c1ccccc1` (stereo in doubt; 15a) [listing 2 of 2 here], the inhibition result in series [14] was “Active”. The Activity entry in series [15] was “Dose-dependent effect”.
